According to ChEMBL document CHEMBL4425163, “Structure elucidation of anti-methicillin resistant Staphylococcus aureus (MRSA) flavonoids from balsam poplar buds” (Bioorg Med Chem, 2016):
pIC50: −log10 of the molar value. Values after ≈ are worked out from the molar mass of the structure shown.

Key:
Staphylococcus aureus [1] = experiment: Antibacterial activity against methicillin resistant Staphylococcus aureus clinical isolate 7 incubated […] by microdilution resazurin assay; format: functional; settings: Staphylococcus aureus, isolate 7; read-out: MIC
[2] = Cytotoxicity against human WS1 cells by resazurin reduction assay; format: cell-based; settings: Homo sapiens, WS1
How it was run: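 WS1 human fibroblast line; resazurin reduction test, slightly modified from an earlier method. Etoposide served as positive control.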

Staphylococcus aureus [3] = experiment: Antibacterial activity against methicillin resistant Staphylococcus aureus clinical isolate 8 incubated […] by microdilution resazurin assay; format: functional; settings: Staphylococcus aureus, isolate 8; read-out: MIC
Staphylococcus aureus [4] = experiment: Antibacterial activity against methicillin resistant Staphylococcus aureus clinical isolate 9 incubated […] by microdilution resazurin assay; format: functional; settings: Staphylococcus aureus, isolate 9; read-out: MIC
Staphylococcus aureus [5] = experiment: Antibacterial activity against methicillin resistant Staphylococcus aureus clinical isolate 6 incubated […] by microdilution resazurin assay; format: functional; settings: Staphylococcus aureus, isolate 6; read-out: MIC
Staphylococcus aureus [6] = experiment: Antibacterial activity against Staphylococcus aureus ATCC 25923 incubated […] by microdilution resazurin assay; format: functional; settings: Staphylococcus aureus, ATCC 25923; read-out: MIC
Staphylococcus aureus [7] = experiment: Antibacterial activity against methicillin resistant Staphylococcus aureus clinical isolate 4 incubated for 7 to 14 days by microdilution resazurin assay
Staphylococcus aureus [8] = experiment: Antibacterial activity against methicillin resistant Staphylococcus aureus clinical isolate 5 incubated […] by microdilution resazurin assay; format: functional; settings: Staphylococcus aureus, isolate 5; read-out: MIC
Staphylococcus aureus [9] = experiment: Antibacterial activity against methicillin resistant Staphylococcus aureus clinical isolate 1 incubated […] by microdilution resazurin assay; format: functional; settings: Staphylococcus aureus, isolate 1; read-out: MIC
Staphylococcus aureus [10] = experiment: Antibacterial activity against methicillin resistant Staphylococcus aureus clinical isolate 2 incubated […] by microdilution resazurin assay; format: functional; settings: Staphylococcus aureus, isolate 2; read-out: MIC
Staphylococcus aureus [11] = experiment: Antibacterial activity against methicillin resistant Staphylococcus aureus clinical isolate 10 incubated […] by microdilution resazurin assay; format: functional; settings: Staphylococcus aureus, isolate 10; read-out: MIC
Staphylococcus aureus [12] = experiment: Antibacterial activity against methicillin resistant Staphylococcus aureus clinical isolate 3 incubated for 7 to 14 days by microdilution resazurin assay

SMILES	MIC (Staphylococcus aureus [1]) [µM]	pIC50 [2]	MIC (Staphylococcus aureus [3]) [µM]	MIC (Staphylococcus aureus [4]) [µM]	MIC (Staphylococcus aureus [5]) [µM]	MIC (Staphylococcus aureus [6]) [µM]	MIC (Staphylococcus aureus [7]) [µM]	MIC (Staphylococcus aureus [8]) [µM]	MIC (Staphylococcus aureus [9]) [µM]	MIC (Staphylococcus aureus [10]) [µM]	MIC (Staphylococcus aureus [11]) [µM]	MIC (Staphylococcus aureus [12]) [µM]
O=C(CCc1ccccc1)c1c(O)c2c(c3c1O[C@@H](c1ccc(O)cc1)[C@H](C/C=C/c1ccc(O)cc1)C3)O[C@@H](c1ccc(O)cc1)[C@H](O)C2 (racemic)	6 (≈ 4.02 µg/mL)	< 5.00	6 (≈ 4.02 µg/mL)	6 (≈ 4.02 µg/mL)	6 (≈ 4.02 µg/mL)	6 (≈ 4.02 µg/mL)	6 (≈ 4.02 µg/mL)	6 (≈ 4.02 µg/mL)	6 (≈ 4.02 µg/mL)	6 (≈ 4.02 µg/mL)	6 (≈ 4.02 µg/mL)	6 (≈ 4.02 µg/mL)
O=C(CCc1ccccc1)c1c(O)cc2c(c1O)C[C@@H](C/C=C/c1ccc(O)cc1)[C@H](c1ccc(O)cc1)O2 (racemic)	> 50	< 5.00	> 50	> 50	> 50	> 50	> 50	> 50	> 50	> 50	> 50	> 50
